Measurements taken from ChEMBL document CHEMBL1142061, “The 6-fluoro-8-methoxy quinolone gatifloxacin down-regulates interleukin-8 production in prostate cell line PC-3” (Antimicrob Agents Chemother, 2007).
Calls of active or inactive are those of the source. No cut-off for these calls is given here.

How the values were obtained:
PC-3 [1] = experiment: Reduction of Mycoplasma hominis-stimulated IL8 secretion in human PC3 cells; type: functional; set-up: scale not given: the % may be the effect or the level left
Procedure, shortened: (§1)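 Cells seeded, transfected 24 h later, given GFLX 16 μg/ml 24 h after transfection. Then serum-free medium with fresh GFLX plus stimulus: PGN 1 μg/ml, M. hominis membrane fraction 0.1 μg/ml or […] for 6 h; TNF-α 10 ng/ml for 2 h. IL-8 in supernatant by ELISA; means ± SD, three experiments.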

PC-3 [2] = experiment: Suppression of PMA-stimulated IL8 secretion in human PC3 cells; type: functional; procedure, shortened: as §1
PC-3 [3] = experiment: Suppression of TNF alpha-stimulated IL8 secretion in human PC3 cells; type: functional, cell-based; procedure, shortened: as §1
PC-3 [4] = experiment: Suppression of 0.1 ng/ml LPS-stimulated IL8 secretion in human PC3 cells; type: functional
PC-3 [5] = experiment: Suppression of 1 ng/ml LPS-stimulated IL8 secretion in human PC3 cells; type: functional
PC-3 [6] = experiment: Suppression IL8 secretion in human PC3 cells at 16 ug/ml added simultaneously with TNF alpha; type: functional
Procedure, shortened: (§2)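 PC-3 cells seeded 2 × 10^5/well and grown 24 h. GFLX 16 μg/ml added together with TNF-α (0, 5, 10, 25 ng/ml), or 30 or 60 min after it. Total TNF-α exposure 120 min. Secreted IL-8 measured by ELISA; means ± SD of three experiments.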

PC-3 [7] = experiment: Suppression of TNF alpha-stimulated IL8 secretion in human PC3 cells at 16 ug/ml added 30 mins after stimulation; type: functional; conditions: PC-3, 0.5 h; procedure, shortened: as §2
PC-3 [8] = experiment: Suppression of TNF alpha-stimulated IL8 secretion in human PC3 cells at 16 ug/ml added 60 mins after stimulation; type: functional, cell-based; procedure, shortened: as §2
PC-3 [9] = experiment: Inhibition of peptidoglycan-induced NF kappaB activation in human PC3 cells at 16 ug/ml; type: functional, cell-based
Procedure, shortened: (§3)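 Cells transiently transfected (FuGENE 6) with NF-κB firefly luciferase reporter plus pRL-TK Renilla control. After 24 h, GFLX 16 μg/ml for 24 h, then serum-free medium with GFLX again. Stimulation: PGN 1 μg/ml or M. hominis membrane fraction 0.1 μg/ml for 6 h, TNF-α 10 ng/ml for 2 h. Dual luciferase read-out; three experiments.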

PC-3 [10] = experiment: Cytotoxicity against human PC3 cells at 2 ug/ml relative to control; type: cell-based
Procedure, shortened: (§4)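 PC-3 cells seeded 5 × 10^4/well, grown 24 h, then exposed to GFLX (from 2 mg/ml stock in 0.1 N NaOH; equal NaOH as control) for 48 h. Viability read with a modified MTT method (cell counting kit 8), expressed as % of untreated controls; mean ± SD, n = 3.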

PC-3 [11] = experiment: Cytotoxicity against human PC3 cells at 4 ug/ml relative to control; type: cell-based; procedure, shortened: as §4
PC-3 [12] = experiment: Cytotoxicity against human PC3 cells at 16 ug/ml relative to control; type: cell-based; procedure, shortened: as §4
PC-3 [13] = experiment: Decrease in IL8 secretion in human PC3 cells; type: functional, cell-based
Procedure, shortened: (§5)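 PC-3 cells seeded 2 × 10^5/well, grown 24 h, washed with PBS and switched to serum-free RPMI 1640. GFLX added (0.1 N NaOH vehicle control) and cells incubated 24 h without stimulus. IL-8 in medium quantified by ELISA; means ± SD of three experiments.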

PC-3 [14] = experiment: Decrease in IL8 secretion in human PC3 cells at 4 ug/ml; type: functional; set-up: scale not given: the % may be the effect or the level left; procedure, shortened: as §5
PC-3 [15] = experiment: Decrease in IL8 secretion in human PC3 cells at 16 ug/ml; type: functional; set-up: scale not given: the % may be the effect or the level left; procedure, shortened: as §5
PC-3 [16] = experiment: Reduction of peptidoglycan-stimulated IL8 secretion in human PC3 cells; type: functional; set-up: scale not given: the % may be the effect or the level left; procedure, shortened: as §1
PC-3 [17] = experiment: Inhibition of Mycoplasma hominis-induced NF kappaB activation in human PC3 cells at 16 ug/ml; type: functional, cell-based; procedure, shortened: as §3
PC-3 [18] = experiment: Inhibition of TNF alpha-induced NF kappaB activation in human PC3 cells at 16 ug/ml; type: functional, cell-based; procedure, shortened: as §3
PC-3 [19] = experiment: Inhibition of TNF alpha-stimulated IL8 mRNA expression in human PC3 cells at 16 ug/ml after 48 hrs; type: functional, cell-based
Procedure, shortened: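 PC-3 cells seeded 4 × 10^5 per 35-mm dish, grown 24 h, then GFLX 16 μg/ml for 48 h with medium and drug refreshed every 24 h. Cells moved to serum-free RPMI with GFLX and given TNF-α 10 ng/ml for 4 h. TRIzol RNA, oligo(dT) RT, 23-cycle PCR for IL-8 and β-actin. Densitometric IL-8/β-actin band ratio.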

PC-3 [20] = experiment: Suppression of TNF alpha-stimulated IL8 promoter activity in human PC3 cells; type: functional, cell-based
Procedure, shortened: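 PC-3 cells transfected with IL-8 promoter (−1481 to +44 bp) in pGL3-Basic plus pRL-TK. 24 h later, GFLX at 0, 2, 4 or 16 μg/ml for 24 h. Serum-free medium with same GFLX and TNF-α 10 ng/ml for 2 h. Dual luciferase read-out; means ± SD, three experiments.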

PC-3 [21] = experiment: Suppression of TNF alpha-stimulated IL8 D-170 mutant promoter activity in human PC3 cells at 16 ug/ml dual luciferase reporter assay; type: functional, cell-based
Procedure, shortened: (§6)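 PC-3 cells seeded 4 × 10^4/well and transfected with an IL-8 5′-deletion luciferase construct plus pRL-TK. 24 h later, GFLX 16 μg/ml for 24 h. Then serum-free medium, fresh GFLX and TNF-α 10 ng/ml for 2 h. Promoter activity by dual luciferase assay; means ± SD of three experiments.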

PC-3 [22] = experiment: Suppression of TNF alpha-stimulated IL8 D-240 mutant promoter activity in human PC3 cells at 16 ug/ml dual luciferase reporter assay; type: functional, cell-based; procedure, shortened: as §6
PC-3 [23] = experiment: Suppression of TNF alpha-stimulated IL8 D-188 mutant promoter activity in human PC3 cells at 16 ug/ml dual luciferase reporter assay; type: functional, cell-based; procedure, shortened: as §6
[24] = Decrease in IL8 secretion in human prostatic myofibroblast cells at 4 ug/ml; type: functional; set-up: scale not given: the % may be the effect or the level left
[25] = Decrease in IL8 secretion in human prostatic myofibroblast cells at 16 ug/ml; type: functional; set-up: scale not given: the % may be the effect or the level left
PC-3 [26] = experiment: Suppression of TNF alpha-stimulated IL8 mutant promoter activity in human PC3 cells at 16 ug/ml by dual luciferase reporter assay

Question: What does the source list for `COc1c(N2CCNC(C)C2)c(F)cc2c(=O)c(C(=O)O)cn(C3CC3)c12` (stereo unspecified) [GATIFLOXACIN]?
Answer: Activity (PC-3 [1]): 52%; Activity (PC-3 [2]): 34%; Activity (PC-3 [3]): Active; Activity (PC-3 [4]): 19%; Activity (PC-3 [5]): 16%; Activity (PC-3 [6]): 37%; inhibition at 16 µg/mL (PC-3 [7]): 25%; Activity (PC-3 [8]): Active; Activity (PC-3 [9]): inactive; Activity (PC-3 [10]): 97.6%; Activity (PC-3 [11]): 100%; Activity (PC-3 [12]): 96.6%; Activity (PC-3 [13]): Dose-dependent effect; Activity (PC-3 [14]): 22%; Activity (PC-3 [15]): 38%; Activity (PC-3 [16]): 42%; Activity (PC-3 [17]): inactive; Activity (PC-3 [18]): inactive; Activity (PC-3 [19]): Active; Activity (PC-3 [20]): Active; Activity (PC-3 [21]): inactive; Activity (PC-3 [22]): Active; Activity (PC-3 [23]): Active; Activity [24]: 19%; Activity [25]: 50%; Activity (PC-3 [26]): Active
